According to ChEMBL document CHEMBL4392838, “Binding pocket-based design, synthesis and biological evaluation of novel selective BRD4-BD1 inhibitors” (Bioorg Med Chem, 2019):
Active and inactive are the calls of the source. The calls are words filed in the database; no cut-off is given here.

How the values were obtained:
[1] = biological target: T1, Bromodomain-containing protein 4 (Homo sapiens, UniProt O60885); test: Inhibition of biotinylated H4 K5,8,12,16Ac peptide binding to GST-tagged BRD4 bromodomain2 (unknown origin) at 100 uM measured after 60 mins by AlphaScreen assay relative to control
Method in brief: (§1)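 AlphaScreen proximity assay measuring binding of the tetra-acetylated (K5,8,12,16Ac) biotinylated histone H4 peptide to recombinant BRD4 BD1 or BD2. Buffer was 50 mM HEPES with BSA, at 1% DMSO in the 10X compound dilutions. Compound, bromodomain, peptide and histidine-conjugated acceptor beads were incubated 60 min at room temperature. Streptavidin donor beads were then added for 30 min in the dark, and the endpoint Alpha signal read. Inhibition taken at 100 µM, mean of three independent experiments.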

[2] = Antifibrotic activity against human LX2 cells assessed as reduction in cell growth measured after 48 hrs by MTT assay; format: functional, cell-based; conditions: LX-2, 48 h
Method in brief: (§2)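 Cells grown at 37 °C in 5% CO2. MCF-7, A549 and HT-29 cells were kept in RPMI 1640 with 10% FBS and pen/strep. HepG2, A375, NRK-49F and LX-2 cells were kept in high-glucose DMEM with 10% FBS and pen/strep. HLF-1 cells were kept in DMEM/F-12 (1:1) with 10% FBS. Cells seeded for exponential growth, exposed to a concentration range for 48 h, then MTT added for 4 h at 37 °C. Formazan dissolved in DMSO, absorbance read at 490 nm, IC50 fitted.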

[3] = biological target: T1, Bromodomain-containing protein 4; test: Inhibition of biotinylated H4 K5,8,12,16Ac peptide binding to GST-tagged BRD4 bromodomain1 (unknown origin) at 100 uM measured after 60 mins by AlphaScreen assay relative to control; method in brief: as §1
[4] = tested on: MCF7; test: Antiproliferative activity against human MCF7 cells assessed as reduction in cell growth measured after 48 hrs by MTT assay; format: functional, cell-based; conditions: MCF7, 48 h; method in brief: as §2
[5] = biological target: T1, Bromodomain-containing protein 4; test: Inhibition of biotinylated H4 K5,8,12,16Ac peptide binding to GST-tagged BRD4 bromodomain1 (unknown origin) measured after 60 mins by AlphaScreen assay
[6] = tested on: A549; test: Antiproliferative activity against human A549 cells assessed as reduction in cell growth measured after 48 hrs by MTT assay; format: functional, cell-based; conditions: A549, 48 h; method in brief: as §2
[7] = tested on: A-375; test: Antiproliferative activity against human A375 cells assessed as reduction in cell growth measured after 48 hrs by MTT assay; format: functional, cell-based; conditions: A-375, 48 h; method in brief: as §2
[8] = Antifibrotic activity against human HLF1 cells assessed as reduction in cell growth measured after 48 hrs by MTT assay; format: functional, cell-based; conditions: HLF1, 48 h; method in brief: as §2
[9] = tested on: HepG2; test: Antiproliferative activity against human HepG2 cells assessed as reduction in cell growth measured after 48 hrs by MTT assay; format: functional, cell-based; conditions: HepG2, 48 h; method in brief: as §2
[10] = tested on: HT-29; test: Antiproliferative activity against human HT-29 cells assessed as reduction in cell growth measured after 48 hrs by MTT assay; format: functional, cell-based; conditions: HT-29, 48 h; method in brief: as §2
[11] = tested on: NRK-49F; test: Antifibrotic activity against rat NRK-49F cells assessed as reduction in cell growth measured after 48 hrs by MTT assay; format: functional, cell-based; method in brief: as §2
[12] = biological target: T1, Bromodomain-containing protein 4; test: Inhibition of BRD4 in human HLF1 cells assessed as reduction in collagen-1 mRNA expression at 1 uM measured after 24 hrs by RT-PCR analysis; format: cell-based
Method in brief: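 HLF-1 cells (2.5 × 10^5 per well) were treated for 24 h. Total RNA was extracted, reverse-transcribed to cDNA, and collagen I transcript measured by quantitative RT-PCR.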

[13] = biological target: T1, Bromodomain-containing protein 4; test: Inhibition of BRD4 in human HLF1 cells assessed as reduction in collagen-1 protein expression measured after 24 hrs by Western blot analysis; format: cell-based
Method in brief: (§3)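 Cells (2.5 × 10^5 per well; A375 for c-Myc, HLF-1 for collagen I) were treated for 24 h and lysed on ice. Lysate was clarified at 12,000g for 15 min at 4 °C and protein measured by BCA. 20–40 µg was run on SDS-PAGE and blotted to PVDF, then blocked in 5% milk. Primary antibodies (c-Myc or collagen I, β-actin loading control) overnight, secondary antibody 1 h, fluorescent detection.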

[14] = tested on: A-375; test: Induction of apoptosis in human A375 cells at 10 uM measured after 24 hrs by Annexin V-FITC/propidium iodide staining based fluorescence microscopic analysis; format: functional, cell-based
[15] = biological target: T1, Bromodomain-containing protein 4; test: Inhibition of BRD4 in human A375 cells assessed as reduction in c-MYC protein expression measured after 24 hrs by Western blot analysis; format: cell-based; method in brief: as §3
[16] = tested on: L02; test: Cytotoxicity against human LO2 cells assessed as reduction in cell growth measured after 24 hrs by MTT assay; format: cell-based; conditions: L02, 24 h
[17] = Selectivity index, ratio of IC50 for cytotoxicity against human LO2 cells to IC50 for antifibrotic activity against human LX2 cells

SMILES | inhibition [1] | IC50 [2] | inhibition [3] | IC50 [4] | IC50 [5] | IC50 [6] | IC50 [7] | IC50 [8] | IC50 [9] | IC50 [10] | IC50 [11] | inhibition [12] | inhibition [13] | Activity [14] | inhibition [15] | IC50 [16] | Ratio IC50 [17]
COc1ccc(-c2nc(=O)n(Cc3c(C)noc3C)c3sc4c(c23)CCN(C(C)C)C4)cc1 | 66.6% | 101 µM | 82.9% |  |  |  |  |  |  |  |  |  |  |  |  |  | 
CCc1c(C)sc2c1c(-c1ccccc1)nc(=O)n2Cc1c(C)noc1C | 17.8% | > 300 µM | 9.5% |  |  |  |  |  |  |  |  |  |  |  |  |  | 
CC(C)(C)C1CCc2c(sc3c2c(-c2ccccc2)nc(=O)n3Cc2ncccn2)C1 (configuration not stated) | 66.6% | 152 µM | 70.4% |  |  |  |  |  |  |  |  |  |  |  |  |  | 
Cc1noc(C)c1Cn1c(=O)nc(-c2ccc(Cl)cc2)c2c3c(sc21)CC(C(C)(C)C)CC3 (configuration not stated) | 23.4% | 10.4 µM |  | 78.3 µM | 2.4 µM | 66.5 µM | 13.6 µM | 18.9 µM | 26.4 µM | 33.8 µM | 26.3 µM |  |  |  |  |  | 
Cc1noc(C)c1Cn1c(=O)nc(-c2ccc(Cl)c(Cl)c2)c2c3c(sc21)CC(C(C)(C)C)CC3 (configuration not stated) | 29.9% | 9.1 µM |  | 16.6 µM | 0.56 µM | 24.5 µM | 4.9 µM | 13.6 µM | 14.5 µM | 19.4 µM | 16 µM | Active | Dose-dependent effect | Active | Dose-dependent effect | 33.2 µM | 3.6
Cc1noc(C)c1Cn1c(=O)nc(-c2ccc(Cl)cc2)c2c3c(sc21)CC(c1ccccc1)CC3 (configuration not stated) | 15.1% | 28.8 µM |  |  | 6 µM |  |  |  |  |  |  |  |  |  |  |  | 
Cc1sc2c(c1C)C(c1ccc(Cl)cc1)=N[C@@H](CC(=O)OC(C)(C)C)c1nnc(C)n1-2 |  | 28.6 µM |  | 38 µM |  | 13.1 µM | 7.5 µM | 20.4 µM | 11.3 µM | 19.6 µM | 21.1 µM |  |  | Active |  | 54.2 µM | 
CC(C)(C)C1CCc2c(sc3c2c(-c2ccc(Cl)cc2)nc(=O)n3Cc2cnc(Cl)s2)C1 (configuration not stated) |  | > 300 µM |  |  |  |  |  |  |  |  |  |  |  |  |  |  | 
CC(=O)C(C)n1c(=O)nc(-c2ccccc2)c2c3c(sc21)CCCC3 (configuration not stated) | 13.6% | > 300 µM | 30% |  |  |  |  |  |  |  |  |  |  |  |  |  | 
Cc1noc(C)c1Cn1c(=O)nc(-c2ccccc2)c2c3c(sc21)CC(C)(C)CC3 | 44.9% | > 300 µM | 86.6% |  |  |  |  |  |  |  |  |  |  |  |  |  | 
CNC(=O)Cn1c(=O)nc(-c2ccccc2)c2c3c(sc21)CCCC3 | 3.1% | > 300 µM | 38.5% |  |  |  |  |  |  |  |  |  |  |  |  |  | 
O=c1nc(-c2ccc(Cl)cc2)c2c3c(sc2n1Cc1cnc(Cl)s1)CC(c1ccccc1)CC3 (configuration not stated) | 14.5% | 98.2 µM | 44.9% |  |  |  |  |  |  |  |  |  |  |  |  |  | 
Cc1noc(C)c1Cn1c(=O)nc(-c2ccccc2)c2c3c(sc21)CC(C(C)(C)C)CC3 (configuration not stated) | 41.2% | 21.6 µM |  | > 100 µM | 8.2 µM | 29.6 µM | 8 µM | 21.3 µM | 10.9 µM | 20.1 µM | 23.1 µM |  |  |  |  |  | 
Cc1noc(C)c1Cn1c(=O)nc(-c2cccc(Cl)c2)c2c3c(sc21)CC(C(C)(C)C)CC3 (configuration not stated) | 52.3% | 15.3 µM |  | 25.7 µM | 3.1 µM | 18.9 µM | 15.9 µM | 12.8 µM | 3.6 µM | 19.7 µM | 8.5 µM |  |  |  |  |  | 
COc1ccc(-c2nc(=O)n(Cc3c(C)noc3C)c3sc4c(c23)CCC(C(C)(C)C)C4)cc1 (configuration not stated) | 42.2% | 12.9 µM |  | 10.4 µM | 11.4 µM | 18.9 µM | 14.2 µM | 14.1 µM | 15.1 µM | 13 µM | 22.2 µM |  |  |  |  |  | 
CC(=O)Cn1c(=O)nc(-c2ccccc2)c2c3c(sc21)CCCC3 | 17.2% | > 300 µM | 23.7% |  |  |  |  |  |  |  |  |  |  |  |  |  | 
Cc1noc(C)c1Cn1c(=O)nc(-c2ccccc2)c2c3c(sc21)CCCC3 | 26.2% | 114 µM | 46.4% |  |  |  |  |  |  |  |  |  |  |  |  |  | 
Cc1noc(C)c1Cn1c(=O)nc(-c2ccccc2Cl)c2c3c(sc21)CC(C(C)(C)C)CC3 (configuration not stated) | 39.5% | 11.3 µM |  | 69.2 µM | 1.6 µM | 16.6 µM | 11.1 µM | 12 µM | 30 µM | 19.2 µM | 17.2 µM |  |  |  |  |  | 
COC(=O)C1CCc2c(sc3c2c(-c2ccccc2)nc(=O)n3Cc2c(C)noc2C)C1 (configuration not stated) | 9% | > 300 µM | 19% |  |  |  |  |  |  |  |  |  |  |  |  |  | 
Cc1noc(C)c1Cn1c(=O)nc(-c2ccccc2)c2c3c(sc21)CCCCC3 | 81.2% | 140 µM | 84.4% |  |  |  |  |  |  |  |  |  |  |  |  |  | 
Cc1noc(C)c1Cn1c(=O)nc(-c2ccccc2)c2c3c(sc21)CCC3 | 19.8% | > 300 µM | 23% |  |  |  |  |  |  |  |  |  |  |  |  |  | 
COc1ccc(-c2nc(=O)n(Cc3cnc(Cl)s3)c3sc4c(c23)CCC(C(C)(C)C)C4)cc1 (configuration not stated) | 57.2% | 12.4 µM |  | > 100 µM | 18.5 µM | 95.1 µM | 6.5 µM | 14.6 µM | 14.5 µM | 98 µM | 11.2 µM |  |  |  |  |  | 
CC(C)(C)C1CCc2c(sc3c2c(-c2ccccc2)nc(=O)n3Cc2cnc(Cl)s2)C1 (configuration not stated) | 28.3% | 4.2 µM |  | > 100 µM | 22.7 µM | 31.9 µM | 14.7 µM | 7.6 µM | 2.4 µM | 54.4 µM | 6 µM |  |  |  |  |  | 
Cn1c(=O)nc(-c2ccccc2)c2c3c(sc21)CCCC3 | 66.2% | > 300 µM | 42.6% |  |  |  |  |  |  |  |  |  |  |  |  |  | 
COC(=O)c1ccc(-c2nc(=O)n(Cc3c(C)noc3C)c3sc4c(c23)CCC(C(C)(C)C)C4)cc1 (configuration not stated) | 49.7% | 19.6 µM |  | 38.6 µM | 1.5 µM | 19.3 µM | 8.7 µM | 6.6 µM | 12.8 µM | 17.8 µM | 8.1 µM |  |  |  |  |  | 
Cc1noc(C)c1COc1nc(-c2ccc(Cl)c(Cl)c2)c2c3c(sc2n1)CC(C(C)(C)C)CC3 (configuration not stated) | 9.3% | > 300 µM | 32.6% |  |  |  |  |  |  |  |  |  |  |  |  |  | 
Cc1noc(C)c1Cn1c(=O)nc(-c2ccc(F)cc2)c2c3c(sc21)CC(C(C)(C)C)CC3 (configuration not stated) | 33.2% | 17.3 µM |  | 33.3 µM | 3.6 µM | 49.9 µM | 14.2 µM | 14.5 µM | 63.7 µM | 10.7 µM | 23.3 µM |  |  |  |  |  | 
COc1cc(OC)c2c(=O)[nH]c(-c3cc(C)c(OCCO)c(C)c3)nc2c1 [APABETALONE] |  | 79.7 µM |  | > 300 µM |  | 53.1 µM | 241 µM | 52 µM | 103 µM | 236 µM | 42 µM |  |  | inactive |  | > 100 µM | 
